Measured values published in the RNAGym collection of RNA variant scans (doi:10.1126/science.aae0568).
Fewer inactive variants are shown than the library holds.

B1: tRNA (parent)
chain: GUUCCGUUGGCGUAAUGGUAACGCGUCUCCCUCCUAAGGAGAAGACUGCGGGUUCGAGUCCCGUACGGAACG

Variants of: B1
Assay: yeast fitness relative to wild type (ratio to wild type); higher = fitter; tRNA-Arg(CCU), competitive growth, 37 C, YPD
How it was run: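 Variants of the tRNA-Arg(CCU) gene, chemically synthesised with a 3% per-site mutation rate at 69 sites, were placed at the native genomic locus in Saccharomyces cerevisiae. The pooled strains were competed in YPD at 37°C for 24 hours in six parallel replicates. Gene amplicons from the start population and from each end population were read by 100-nucleotide paired-end sequencing. Darwinian fitness relative to wild type came from changes in genotype frequencies; genotypes needed ≥ 100 starting reads, and estimates < 0.5 were set to 0.5.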

Variant | yeast fitness
A15U C31A U54C | ≤ 0.5
U16A C24U G44C | 0.6
A15U C33U U64G A70C | ≤ 0.5
U16A A43G | 1.01
U16A A43U | 1.14
U16A C46U G68C | 0.651
A15U C33A A37G U53C | 0.668
U16A A20G C27U G41C G63A | ≤ 0.5
A15U C60A | 0.512
A15U U19C G23C C27G A45C G63C | ≤ 0.5
U16A A37U G56A A65U | ≤ 0.5
U16A A21G C34U G67C | ≤ 0.5
U16A C29G C46U C49U U59G A65U G68A | 0.537
U16A C34U U47C A57U | ≤ 0.5
A15U G50C U54C | ≤ 0.5
U16A C33U G38C | 0.625
A15U U16C G18C C29A A43G A45G C62G | ≤ 0.5
U16A A43G A69G A70G | ≤ 0.5
U16A C30U A40C | ≤ 0.5
U16A A20C C29G G63A G68C | ≤ 0.5
A15U U28C C55G | 0.589

Variant | yeast fitness
A15U C61A | 0.571
A15U C61G | 0.582
A15U C61U | 0.673
A15U C30U G52A A65U | ≤ 0.5
U16A C30G A37C G68C | ≤ 0.5
U16A A20U C46A | ≤ 0.5
A15U C66G | 0.671
U16A A20U C24G C33G C61A G67C | 0.561
U16A A42U G56A G58A | 0.817
U16A A37C | 0.653
U16A A21U C27U A40U C66A | ≤ 0.5
A15U U28A | 0.57
A15U C27U C49U | 0.655
U16A A36C A37G G56C | ≤ 0.5
A15U C31U U35A A36C U53A | 0.625
U16A A69U | 1.03
U16A C24G U35G | ≤ 0.5
A15U C31A C49G A65C | ≤ 0.5
A15U U16A C27G C55U C62U G67C | ≤ 0.5
A15U C33U G56A | ≤ 0.5
A15U G23C U28G U32C A36U G38A C55A | 0.689

Variant | yeast fitness
A15U U53A G63A | ≤ 0.5
A15U G38A A40C | ≤ 0.5
A15U C27U G39A G48A | ≤ 0.5
A15U G68A | 0.62
A15U C29G C31G C60U | 0.675
A15U U28A C33G U64A | ≤ 0.5
A15U C31G U53A C55U G68U | ≤ 0.5
A15U G17C A45U C49G | ≤ 0.5
A15U U35C G41A C60A A65U A69G | 0.563
A15U C29U C46U | 0.667
U16A C33G C66G | ≤ 0.5
A15U C29A G50C | ≤ 0.5
A15U G18A C27G G56C G68C | ≤ 0.5
A15U U64G A69U | ≤ 0.5
U16A C34G | 0.683
A15U C30G C34U C66U A70C | 0.511
A15U U16C U35A G44A | ≤ 0.5
A15U C31U G52A | 0.576
A15U G23C C33A C66U G68C | ≤ 0.5
A15U C55A | 0.503
A15U C55G | 0.604

Variant | yeast fitness
A15U C55U | 0.672
A15U C66U A70U | 0.604
A15U G25A G68A | 0.698
A15U U16C G38C G39A A43C C60G A65C | ≤ 0.5
U16A A45C A65G | ≤ 0.5
A15U C30A C31U A45C C55G | ≤ 0.5
U16A C24U C34A C62A A65G | ≤ 0.5
U16A C49G | 0.769
U16A C29G G41C A45U | ≤ 0.5
A15U G58A | 1
A15U G58C | 0.916
A15U G39C | 0.597
A15U U32C A42C | 0.596
U16A C31A C34G | ≤ 0.5
A15U C31G U53A C55U A57C C60G G67C | 0.546
A15U U28A G38A G52C C60G | ≤ 0.5
A15U G17C A37U | ≤ 0.5
U16A C34U A36G A40C G44C | ≤ 0.5
A15U U53A | 0.648
A15U G23C A40U G63C | ≤ 0.5
